Assay results: ChEMBL document CHEMBL4011629, “New Disubstituted Quindoline Derivatives Inhibiting Burkitt's Lymphoma Cell Proliferation by Impeding c-MYC Transcription” (J Med Chem, 2017)
The source made the active and inactive calls. The calls are words filed in the database; no cut-off is given here.

What was measured:
[1] = Stabilization of 5'-FAM/3'-TAMRA labeled c-Myc Pu22 G-quadruplex DNA (unknown origin) assessed as change in melting temperature at 2 uM by FRET assay
How it was run: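 FRET melting of FAM/TAMRA-labelled FPu22T (0.2 μM) in 10 mM Tris-HCl pH 7.4 with 2 mM KCl, ligand 2 μM, in a real-time PCR machine. Excitation 470 nm, emission 530 nm, read every 1 °C from 37 to 99 °C after 30 s hold at each step; ΔTm versus probe alone.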

[2] = Stabilization of c-Myc Pu27 G-quadruplex DNA (unknown origin) assessed as induction of parallel G-quadruplex formation in absence of K+ ions by CD spectroscopic analysis
How it was run: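 CD spectra: Pu27 at 5 μM in 10 mM Tris-HCl pH 7.4 without or with 100 mM KCl, annealed 95 °C 5 min, slow-cooled, kept at 4 °C overnight, with ligand. Scanned 230–400 in a 4 mm quartz cuvette, 1 nm bandwidth and step, 0.5 s/point; buffer baseline subtracted.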

[3] = Binding affinity to 5'-FAM labeled c-Myc Pu27 G-quadruplex DNA (unknown origin) in presence of K+ ions by MST analysis
How it was run: (§1)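 The DNA was annealed at 95 °C for 5 min, slowly cooled and held at 4 °C overnight. Ligand was run as a 12-point series, 0–20 μM for Pu27 and up to 200 μM for duplex. MST was measured, and KD was fitted to a Hill model from three replicates.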

[4] = Binding affinity to 5'-FAM labeled duplex DNA (unknown origin) by MST analysis; how it was run: as §1
[5] = Stabilization of c-Myc Pu27 G-quadruplex DNA (unknown origin) assessed as induction of parallel G-quadruplex formation in absence of K+ ions by CD spectroscopic analysis
[6] = Selectivity ratio of Kd for 5'-FAM labeled duplex DNA (unknown origin) to Kd for 5'-FAM labeled c-Myc Pu27 G-quadruplex DNA (unknown origin)
How it was run: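 MST binding: FAM-Pu27 or FAM-duplex oligo at 10 μM in 10 mM Tris-HCl pH 7.4 with 150 mM KCl, annealed 95 °C 5 min, slow-cooled, held 4 °C overnight. Ligand titrated as a 12-point series, 0–20 μM for G4 or up to 200 μM for duplex. KD fitted with Hill model; three replicates.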

Raji = assay: Antiproliferative activity against human Raji cells after 48 hrs by MTT assay; assay type: functional, cell-based
How it was run: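 RAJI cells were seeded at 5 × 10^3 cells per well and treated for 48 h, with a DMSO-matched control. MTT at 0.5 mg/mL was added for 4 h at 37 °C, followed by overnight lysis at 37 °C and absorbance at 570 nm. Each assay was done in triplicate. IC50 came from the dose-dependent percentage survival versus the control.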

[7] = Inhibition of NM23-H2 binding to 5'-FAM labeled c-Myc Pu27 G-quadruplex DNA (unknown origin) at 10 uM preincubated for 1 hr followed by NM23-H2 addition by electrophoretic mobility shift assay relative to control
How it was run: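 Annealed labeled Pu27 (1.5 μM) preincubated 1 h at 25 °C with 10 μM ligand or 5% DMSO. Recombinant His-tagged NM23-H2 (0.5 μM, E. coli BL21, nickel-purified) then added for 1 h at 37 °C. Complexes resolved on 5% native polyacrylamide gel in 0.5× TBE at 4 °C. Inhibition taken as loss of complex band intensity versus no-compound band set at 100%. Run three times.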

Homo sapiens [8] = species on record: Homo sapiens; assay: Stabilization of c-Myc G-quadruplex DNA in human Raji cells assessed as decrease in amplification of exon-1 at 1 uM after 12 hrs by RT-PCR method; assay type: cell-based
How it was run: (§2)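 Cells treated 12 h with compound at various concentrations, untreated cells as control. Total RNA (2 μg) reverse-transcribed with oligo dT18 and M-MLV (42 °C 1 h). c-MYC exons 1 and 2, NM23-H2 and β-actin amplified by real-time PCR, products checked on 1% agarose gel. Three independent repeats, mean ± SEM, two-tailed unpaired t test versus untreated.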

Homo sapiens [9] = species on record: Homo sapiens; assay: Effect on c-Myc DNA translocated chromosome product in human Raji cells assessed as decrease in amplification of exon-2 at 1 uM after 12 hrs by RT-PCR method; assay type: cell-based; how it was run: as §2
Homo sapiens [10] = species on record: Homo sapiens; assay: Stabilization of c-Myc G-quadruplex DNA in human CA46 cells assessed as decrease in amplification of exon-1 at 1 uM after 12 hrs by RT-PCR method; assay type: cell-based; how it was run: as §2
Homo sapiens [11] = species on record: Homo sapiens; assay: Effect on c-Myc DNA translocated chromosome product in human CA46 cells assessed as decrease in amplification of exon-2 at 1 uM after 12 hrs by RT-PCR method; assay type: cell-based; how it was run: as §2

| SMILES | ΔTm [1] [°C] | Activity [2] | Activity [3] | Activity [4] | Activity [5] | Kd [3] [nM] | Selectivity ratio [6] | IC50 (Raji) [nM] | Activity [1] | inhibition [7] | Activity (Homo sapiens [8]) | Activity (Homo sapiens [9]) | Activity (Homo sapiens [10]) | Activity (Homo sapiens [11]) |
| --- | --- | --- | --- | --- | --- | --- | --- | --- | --- | --- | --- | --- | --- | --- |
| CN(C)CCNc1c2ccccc2[n+](C)c2c1oc1ccc(OCC[N+](C)(C)C)cc12 | 33.1 to 36.7 | Active | Active | Active | Active |  |  |  |  |  |  |  |  |  |
| CN(C)CCCNc1c2ccccc2nc2c1oc1cc(OCCN(C)C)ccc12 | 22.1 to 25.2 | Active |  |  | Active | 1300 to 4900 | 2.5 to 10.1 | 1000 to 4000 |  |  |  |  |  |  |
| CN(C)CCCCNC(=O)COc1ccc2oc3c(NCCCCN(C)C)c4ccccc4[n+](C)c3c2c1 | 13.5 to 36.7 | Active | Active | Active | Active |  |  |  |  |  |  |  |  |  |
| CN(C)CCNC(=O)COc1ccc2oc3c(NCCN(C)C)c4ccccc4nc3c2c1 | 13.5 to 36.7 | Active | Active |  | Active |  | 2.9 to 9.7 | 1000 to 4000 |  |  |  |  |  |  |
| CN(C)CCCNC(=O)COc1ccc2oc3c(NCCCN(C)C)c4ccccc4nc3c2c1 | 21.2 | Active | Active |  | Active |  | 2.9 to 9.7 | 1000 to 4000 |  |  |  |  |  |  |
| CN1CCN(CCNC(=O)COc2ccc3oc4c(NCCN5CCN(C)CC5)c5ccccc5[n+](C)c4c3c2)CC1 | 13.5 to 36.7 | Active | Active | Active | Active |  |  |  |  |  |  |  |  |  |
| C[n+]1c2ccccc2c(NCCN2CCCCC2)c2oc3ccc(OCC(=O)NCCN4CCCCC4)cc3c21 | 30 | Active | Active | Active | Active |  |  |  |  |  |  |  |  |  |
| CN(C)CCCNc1c2ccccc2[n+](C)c2c1oc1ccc(OCCC[N+](C)(C)C)cc12 | 33.1 to 36.7 | Active | Active | Active | Active |  |  |  |  |  |  |  |  |  |
| C[n+]1c2ccccc2c(NCCCN2CCOCC2)c2oc3ccc(OCC(=O)NCCCN4CCOCC4)cc3c21 | 36.1 | Active | Active | Active | Active |  |  |  |  |  |  |  |  |  |
| CCN(CC)CCCNC(=O)COc1ccc2oc3c(NCCCN(CC)CC)c4ccccc4[n+](C)c3c2c1 | 13.5 to 36.7 | Active |  | Active | Active | 700 |  |  |  |  |  |  |  |  |
| C[n+]1c2ccccc2c(NCCN2CCOCC2)c2oc3ccc(OCC(=O)NCCN4CCOCC4)cc3c21 | 28.4 | Active | Active | Active | Active |  |  |  |  |  |  |  |  |  |
| C[n+]1c2ccccc2c(NCCCN2CCCCC2)c2oc3ccc(OCC(=O)NCCCN4CCCCC4)cc3c21 | 35.2 | Active | Active | Active | Active |  |  |  |  |  |  |  |  |  |
| CN(C)CCNC(=O)COc1ccc2oc3c(NCCN(C)C)c4ccccc4[n+](C)c3c2c1 | 13.5 to 36.7 | Active | Active | Active | Active |  |  |  |  |  |  |  |  |  |
| CN(C)CCCNc1c2ccccc2[n+](C)c2c1oc1ccc(OCC[N+](C)(C)C)cc12 | 33.1 to 36.7 | Active | Active | Active | Active |  |  |  |  |  |  |  |  |  |
| CCN(CC)CCNC(=O)COc1ccc2oc3c(NCCN(CC)CC)c4ccccc4[n+](C)c3c2c1 | 13.5 to 36.7 | Active |  | Active | Active | 800 |  |  |  |  |  |  |  |  |
| CN(C)CCCNc1c2ccccc2nc2c1oc1ccc(OCCCN(C)C)cc12 | 22.1 to 25.2 | Active |  |  | Active | 1300 to 4900 | 2.5 to 10.1 | 1000 to 4000 |  |  |  |  |  |  |
| CN(C)CCCNc1c2ccccc2nc2c1oc1c(OCCN(C)C)cccc12 | 18.6 | Active |  |  | Active | 1300 to 4900 | 2.5 to 10.1 | 1000 to 4000 |  |  |  |  |  |  |
| O=C(COc1ccc2oc3c(NCCN4CCCCC4)c4ccccc4nc3c2c1)NCCN1CCCCC1 | 13.5 to 36.7 | Active | Active |  | Active |  | 2.9 to 9.7 | 1000 to 4000 |  |  |  |  |  |  |
| CCN(CC)CCCNC(=O)COc1ccc2oc3c(NCCCN(CC)CC)c4ccccc4nc3c2c1 | 13.5 to 36.7 | Active | Active |  | Active |  | 2.9 to 9.7 | 1000 to 4000 |  |  |  |  |  |  |
| CN(C)CCCNC(=O)COc1ccc2oc3c(NCCCN(C)C)c4ccccc4[n+](C)c3c2c1 | 35.6 | Active | Active | Active | Active |  |  |  |  |  |  |  |  |  |
| CN(C)CCCNc1c2ccccc2nc2c1[nH]c1ccccc12 |  |  |  |  |  | 7800 | 1.02 |  | Active | Active | Active | Active | Active | Active |
| CN(C)CCCNc1c2ccccc2nc2c1oc1ccc(OCCN(C)C)cc12 | 22.1 to 25.2 | Active |  |  | Active | 1300 to 4900 | 2.5 to 10.1 | 1000 to 4000 |  |  |  |  |  |  |
| CN(C)CCCNc1c2ccccc2[n+](C)c2c1oc1ccc(OCC3CC[N+](C)(C)CC3)cc12 | 33.1 to 36.7 | Active | Active | Active | Active |  |  |  |  |  |  |  |  |  |
| CN(C)CCCNc1c2ccccc2nc2c1oc1c(OCCCN(C)C)cccc12 | 13.5 | Active |  |  | Active | 1300 to 4900 | 2.5 to 10.1 | 1000 to 4000 |  |  |  |  |  |  |
| CN(C)CCNc1c2ccccc2nc2c1oc1ccc(OCCN(C)C)cc12 | 13.5 to 36.7 | Active |  |  | Active | 1300 to 4900 | 2.5 to 10.1 | 1000 to 4000 |  |  |  |  |  |  |
| CCN(CC)CCNC(=O)COc1ccc2oc3c(NCCN(CC)CC)c4ccccc4nc3c2c1 | 13.5 to 36.7 | Active | Active |  | Active |  | 2.9 to 9.7 | 1000 to 4000 |  |  |  |  |  |  |
| CN(C)CCCNc1c2ccccc2nc2c1oc1cc(OCCCN(C)C)ccc12 | 22.1 to 25.2 | Active |  |  | Active | 1300 to 4900 | 2.5 to 10.1 | 1000 to 4000 |  |  |  |  |  |  |
